Measured values: PMC3313004 (Molecular Microbiology, 2012)

Experiments:
TcdBHV [1] = assay: In vitro TcdB autoprocessing assay; type: biochemical, Clostridium difficile BI17
TcdBHIST [2] = target: T1, TcdBHIST (Clostridioides difficile, UniProt P18177); assay: In vitro TcdB autoprocessing assay; type: biochemical, Clostridium difficile 10463
TcdBHV [3] = assay: In vitro inhibition of IP6-induced processing with Ac-GSL-AOMK; type: biochemical, Clostridium difficile BI17
[4] = system: TcdBHV treated CHO-K1 cells; assay: Inactivation of TcdB in cell culture; type: cell-based; conditions: TcdBHV pre-incubated with 100 µM inhibitor; 24 hrs
Summary of the method: (§1)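 CHO-K1 cells were seeded at 1–2 × 10^4 cells/well in F12-K medium with 10% FBS. Toxin at 0.037, 0.37 or 3.7 pM was preincubated for 30 min in F12-K medium with 100 µM of the CPD inhibitor Ac-GSL-AOMK, then added to wells in triplicate. Cells were kept 24 h at 37°C, 6% CO₂, and viability was read by CCK-8.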

[5] = system: TcdBHIST treated CHO-K1 cells; assay: Inactivation of TcdB in cell culture; type: cell-based; conditions: TcdBHIST pre-incubated with 100 µM inhibitor; 24 hrs
Summary of the method: as §1

TcdBHIST [6] = target: T1, TcdBHIST
TcdBHV [7] = assay: AWP19 probe labeling of TcdB; type: biochemical, Clostridium difficile BI17; conditions: 1 h IP6, then AWP19 in 10-fold molar excess
TcdBHIST [8] = target: T1, TcdBHIST; assay: AWP19 probe labeling of TcdB; type: biochemical, Clostridium difficile 10463; conditions: 1 h IP6, then AWP19 in 10-fold molar excess
[9] = up to 100 µM inhibitor, 25 µM IP6, 3 independent experiments

T1 sequence (P18177 whole entry): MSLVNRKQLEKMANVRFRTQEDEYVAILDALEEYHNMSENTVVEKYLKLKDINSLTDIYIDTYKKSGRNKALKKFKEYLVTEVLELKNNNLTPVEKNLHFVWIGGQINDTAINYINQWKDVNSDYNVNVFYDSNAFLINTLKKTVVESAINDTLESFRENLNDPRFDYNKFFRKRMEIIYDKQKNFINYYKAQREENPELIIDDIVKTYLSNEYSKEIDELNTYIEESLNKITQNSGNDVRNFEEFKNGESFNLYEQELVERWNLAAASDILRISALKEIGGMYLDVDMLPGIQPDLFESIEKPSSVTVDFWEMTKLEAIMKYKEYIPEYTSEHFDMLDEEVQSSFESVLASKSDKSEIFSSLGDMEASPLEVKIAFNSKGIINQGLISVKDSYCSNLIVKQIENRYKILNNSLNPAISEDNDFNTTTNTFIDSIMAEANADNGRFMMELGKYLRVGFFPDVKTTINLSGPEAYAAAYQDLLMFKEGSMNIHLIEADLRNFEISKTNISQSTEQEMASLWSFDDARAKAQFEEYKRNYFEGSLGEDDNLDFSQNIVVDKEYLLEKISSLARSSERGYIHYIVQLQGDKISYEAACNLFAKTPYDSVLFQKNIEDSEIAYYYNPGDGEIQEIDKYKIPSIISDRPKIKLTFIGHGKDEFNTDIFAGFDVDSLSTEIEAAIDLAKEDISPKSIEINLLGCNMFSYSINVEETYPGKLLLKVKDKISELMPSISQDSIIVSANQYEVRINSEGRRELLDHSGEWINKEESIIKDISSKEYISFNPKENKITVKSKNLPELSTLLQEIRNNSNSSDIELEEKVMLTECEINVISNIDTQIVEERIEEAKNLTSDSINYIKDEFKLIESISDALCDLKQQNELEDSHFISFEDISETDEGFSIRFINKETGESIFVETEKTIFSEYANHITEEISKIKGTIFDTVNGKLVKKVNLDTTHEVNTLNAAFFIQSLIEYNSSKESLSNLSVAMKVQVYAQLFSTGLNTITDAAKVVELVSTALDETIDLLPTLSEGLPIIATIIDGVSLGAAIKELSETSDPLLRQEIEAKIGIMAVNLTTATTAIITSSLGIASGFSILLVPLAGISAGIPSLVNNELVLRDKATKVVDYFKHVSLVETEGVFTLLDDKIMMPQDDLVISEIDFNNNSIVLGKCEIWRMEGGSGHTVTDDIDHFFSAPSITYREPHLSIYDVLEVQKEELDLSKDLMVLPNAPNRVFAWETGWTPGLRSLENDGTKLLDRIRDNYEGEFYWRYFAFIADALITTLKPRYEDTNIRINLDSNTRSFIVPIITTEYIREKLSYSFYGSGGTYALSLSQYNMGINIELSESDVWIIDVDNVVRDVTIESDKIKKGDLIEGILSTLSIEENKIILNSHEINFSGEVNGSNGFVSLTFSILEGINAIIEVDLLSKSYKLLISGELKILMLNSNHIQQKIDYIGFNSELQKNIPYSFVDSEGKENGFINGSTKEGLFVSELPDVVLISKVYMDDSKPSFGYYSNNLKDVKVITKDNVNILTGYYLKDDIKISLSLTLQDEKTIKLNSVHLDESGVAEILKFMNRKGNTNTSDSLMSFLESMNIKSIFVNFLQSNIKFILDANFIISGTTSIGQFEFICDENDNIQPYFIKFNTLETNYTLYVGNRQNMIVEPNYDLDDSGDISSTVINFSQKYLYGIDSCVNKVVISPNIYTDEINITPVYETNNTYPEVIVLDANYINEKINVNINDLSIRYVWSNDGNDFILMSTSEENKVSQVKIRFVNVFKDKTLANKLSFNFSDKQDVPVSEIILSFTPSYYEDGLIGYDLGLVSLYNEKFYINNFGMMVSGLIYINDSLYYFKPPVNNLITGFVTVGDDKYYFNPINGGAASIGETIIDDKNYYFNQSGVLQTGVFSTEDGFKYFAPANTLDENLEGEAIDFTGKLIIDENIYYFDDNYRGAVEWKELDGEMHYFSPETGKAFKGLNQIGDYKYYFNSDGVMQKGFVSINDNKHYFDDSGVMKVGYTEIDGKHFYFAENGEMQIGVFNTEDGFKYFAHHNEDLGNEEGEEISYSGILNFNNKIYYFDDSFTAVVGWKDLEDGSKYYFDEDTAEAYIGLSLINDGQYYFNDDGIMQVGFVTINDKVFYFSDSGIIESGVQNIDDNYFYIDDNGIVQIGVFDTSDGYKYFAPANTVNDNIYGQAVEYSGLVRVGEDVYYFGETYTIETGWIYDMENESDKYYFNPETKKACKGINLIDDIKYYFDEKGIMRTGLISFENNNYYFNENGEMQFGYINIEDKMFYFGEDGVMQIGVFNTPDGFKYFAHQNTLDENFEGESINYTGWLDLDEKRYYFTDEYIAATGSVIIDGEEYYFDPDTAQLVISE

## O[C@@H](CS)[C@@H](O)CS (racemic) [DTT, Dithiothreitol]
TcdBHV [1]; 5 mM DTT in place of IP6
  time to maximum activation: approximately 1 h
TcdBHV [1]; 5 mM DTT in place of IP6, 90 min time-course
  time to activation of processing: ≤ 15 min
TcdBHIST [2]; 5 mM DTT, 90 min time-course
  activation of processing: just slightly above the level of detection

## Ac-GSL-AOMK
TcdBHV [3]; 25 µM IP6
  concentration at which inhibition of IP6-induced processing was detectable: around 12.5 µM
TcdBHV [3]; no IP6 (data not shown)
  effect of inhibitor without IP6: no effect
TcdBHV [3]; [9]
  maximum percent inhibition of processing: around 60%
[4]
  protection of CHO cells from toxin: not as functional
[5]
  protection of CHO cells from toxin: provided protection
TcdBHIST [6]; 25 µM IP6
  concentration at which inhibition of IP6-induced processing was detectable: around 12.5 µM
TcdBHIST [6]; no IP6 (data not shown)
  effect of inhibitor without IP6: no effect
TcdBHIST [6]; [9]
  percent of proteolysis blocked: ~100%

## O=P(O)(O)OC1C(OP(=O)(O)O)C(OP(=O)(O)O)C(OP(=O)(O)O)C(OP(=O)(O)O)C1OP(=O)(O)O (centres unmarked) [IP6, inositol hexakisphosphate]
TcdBHV [1]; 100 µM IP6
  time to half-maximal level of proteolysis: ≤ 2 min
TcdBHV [1]; 100 µM IP6, within the first hour
  percent cleavage (autoprocessing): ~80%
TcdBHIST [2]; 100 µM IP6
  time to half-maximal level of proteolysis: ≤ 2 min
TcdBHIST [2]; 100 µM IP6, up to 60 min
  maximal processing: under 60%
TcdBHV [7]
  IP6 concentration at which AWP19-labeled toxin could be detected: 5 µM
TcdBHIST [8]
  IP6 concentration at which AWP19-labeled toxin could be detected: 5 µM
